The record followed here is ChEMBL document CHEMBL1926673, “Synthesis, molecular docking study and antitumor activity of novel 2-phenylindole derivatives” (Eur J Med Chem, 2012).

Molecules are shown by their SMILES.

Assay [1] relates to MCF7. The assay is described as follows: Cytotoxicity against human MCF7 cells after 48 hrs by SRB assay. The note with it: MCF7, 48 h. The format is functional, cell-based. Summed up: (§1)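 Cells seeded at 10⁴ per well and allowed to attach for 24 h, then exposed to compounds at 0, 1, 2.5 and 10 (four levels), triplicate wells per dose, for 48 h at 37 C in 5% CO₂. Cells were then fixed, washed and stained with sulforhodamine B. Excess dye was removed with acetic acid, and bound dye was recovered in Tris EDTA buffer. Results are given as IC₅₀.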
In general terms: In SRB staining, fixed cells bind dye roughly in proportion to their protein.

Assay [2] concerns MDA-MB-231. The assay is described as follows: Cytotoxicity against human MDA-MB-231 cells after 48 hrs by SRB assay. To be noted: MDA-MB-231, 48 h. The class given is functional, cell-based. Summed up:
as §1

Broadly, the IC50 is the concentration that inhibits the measured activity by half. A high value points to lower potency.

`O=C(N/N=C/c1c(-c2ccc(O)cc2)[nH]c2ccccc12)c1ccc([N+](=O)[O-])cc1`: the IC50 in assay [1] amounted to 0.0016 µM; in assay [2], 0.0325 µM.

As to `CC(=O)NNC(=O)COc1ccc(-c2cc3ccccc3[nH]2)cc1`, in assay [1], the IC50 is 0.0929 µM.

The compound `CCOC(=O)COc1ccc(-c2cc3ccccc3[nH]2)cc1` showed a half-inhibitory concentration (IC50) in assay [1] of 0.102 µM.

In turn, `COC(=O)COc1ccc(-c2cc3ccccc3[nH]2)cc1` had an IC50 in assay [1] of 0.035 µM.

In the case of `O=C(COc1ccc(-c2cc3ccccc3[nH]2)cc1)N1CCCC1`, the figures for the IC50 in assay [1] and in assay [2] were 0.0148 µM and 0.0422 µM, respectively.

The compound `COC(=O)Oc1ccc(-c2cc3ccccc3[nH]2)cc1` displayed an IC50 in assay [1] of 0.0936 µM.

In turn, `O=C(COc1ccc(-c2cc3ccccc3[nH]2)cc1)N(CCO)CCO` returned an IC50 in assay [1] of 0.0275 µM.

Compound `N#CC(C#N)=Cc1c(-c2ccc(O)cc2)[nH]c2ccccc12` registered an IC50 in assay [1] of 0.0877 µM.

For `Cc1cc(NS(=O)(=O)c2ccc(NC(=O)COc3ccc(-c4cc5ccccc5[nH]4)cc3)cc2)no1`, the figures for the 50% inhibitory concentration (IC50) in assay [1] and in assay [2] were 0.0175 µM and 0.00956 µM, respectively.

On to `Oc1ccc(-c2[nH]c3ccccc3c2/C=N/Nc2ccccc2)cc1`, for which the results for the IC50 in assay [1] and in assay [2] were 0.0067 µM and 0.0251 µM, respectively.

`Oc1ccc(-c2[nH]c3ccccc3c2-c2ncc[nH]2)cc1`: in assay [1], the IC50 came to 0.0284 µM.

Regarding `Oc1ccc(-c2[nH]c3ccccc3c2/C=N/Nc2ccccc2Cl)cc1`, the concentration for half-maximal inhibition (IC50) in assay [1] came out at 0.0057 µM; in assay [2], 0.0316 µM.

Turning to `Cc1cc(-c2ccccc2)nn1C(=O)COc1ccc(-c2cc3ccccc3[nH]2)cc1`, half-maximal inhibition in assay [1] (IC50) was put at 0.0489 µM.

`Nc1ccccc1-c1nnc(COc2ccc(-c3cc4ccccc4[nH]3)cc2)o1` returned an IC50 in assay [1] of 0.026 µM.

In the case of `c1ccc(-c2nnc(COc3ccc(-c4cc5ccccc5[nH]4)cc3)o2)cc1`, the IC50 in assay [1] stood at 0.0137 µM; in assay [2], 0.0183 µM.

Compound `NC(=O)COc1ccc(-c2cc3ccccc3[nH]2)cc1` gave a concentration for half-maximal inhibition (IC50) in assay [1] of 0.0376 µM.

Regarding `O=C(N/N=C/c1c(-c2ccc(O)cc2)[nH]c2ccccc12)c1ccccc1`, the half-maximal inhibitory concentration (IC50) was 0.0187 µM in assay [1] and 0.0282 µM in assay [2].

Turning to `Nc1ccccc1C(=O)N/N=C/c1c(-c2ccc(O)cc2)[nH]c2ccccc12`, the IC50 was 0.0179 µM in assay [1] and 0.0297 µM in assay [2].

As to `Cc1cc(C)n(C(=O)COc2ccc(-c3cc4ccccc4[nH]3)cc2)n1`, it took 0.0432 µM to reach half-maximal inhibition in assay [1] (IC50).

For `CN(C)C(=O)COc1ccc(-c2cc3ccccc3[nH]2)cc1`, in assay [1], half-maximal inhibition (IC50) was put at 0.0343 µM.

In the case of `O=C(N/N=C/c1c(-c2ccc(O)cc2)[nH]c2ccccc12)c1ccc(Cl)cc1`, the results for the IC50 in assay [1] and in assay [2] were 0.0038 µM and 0.0372 µM, respectively.

Take `NC(=S)NNC(=O)COc1ccc(-c2cc3ccccc3[nH]2)cc1`: the IC50 in assay [1] is 0.0447 µM.

On to `O=C(COc1ccc(-c2cc3ccccc3[nH]2)cc1)Nc1ccc(S(=O)(=O)Nc2nccs2)cc1`, for which the concentration for half-maximal inhibition (IC50) in assay [1] amounted to 0.0074 µM; in assay [2], 0.029 µM.

Take `O=Cc1c(-c2ccc(O)cc2)[nH]c2ccccc12`: the half-inhibitory concentration (IC50) in assay [1] was 0.009 µM; in assay [2], 0.0422 µM.

With `O=C1NC(=S)NC(=O)C1=Cc1c(-c2ccc(O)cc2)[nH]c2ccccc12`, in assay [1], inhibition was half-maximal at 0.0551 µM (IC50).

Consider `O=C(COc1ccc(-c2cc3ccccc3[nH]2)cc1)Nc1ccncc1`, for which, in assay [1], 0.0211 µM corresponded to half-maximal inhibition (IC50).

Turning to `NNC(=O)COc1ccc(-c2cc3ccccc3[nH]2)cc1`, the IC50 in assay [1] was 0.02 µM.

The compound `O=C1NC(=O)C(=Cc2c(-c3ccc(O)cc3)[nH]c3ccccc23)C(=O)N1` displayed an IC50 in assay [1] of 0.0418 µM.

On to `CC1=NN(C(=O)COc2ccc(-c3cc4ccccc4[nH]3)cc2)C(=O)C1`, for which it took 0.0318 µM to reach half-maximal inhibition in assay [1] (IC50).

For the compound `Nc1ccc(C(=O)N/N=C/c2c(-c3ccc(O)cc3)[nH]c3ccccc23)cc1`, the values for the IC50 in assay [1] and in assay [2] were 0.0037 µM and 0.0378 µM, respectively.

Take `Oc1ccc(-c2[nH]c3ccccc3c2-c2nc3ccccc3o2)cc1`: the IC50 is 0.0175 µM in assay [1] and 0.0153 µM in assay [2].

Regarding `NC(=S)N/N=C/c1c(-c2ccc(O)cc2)[nH]c2ccccc12`, in assay [1], the IC50 stood at 0.032 µM.

Compound `O=C(COc1ccc(-c2cc3ccccc3[nH]2)cc1)Nc1cnccn1` yielded a 50% inhibitory concentration (IC50) in assay [1] of 0.0363 µM.

On to `O=C(COc1ccc(-c2cc3ccccc3[nH]2)cc1)NCCO`, for which, in assay [1], the IC50 came to 0.0968 µM.

In assay [1], `NS(=O)(=O)c1ccc(NC(=O)COc2ccc(-c3cc4ccccc4[nH]3)cc2)cc1` displayed an IC50 of 0.0242 µM.

In turn, `O/N=C/c1c(-c2ccc(O)cc2)[nH]c2ccccc12` displayed an IC50 in assay [1] of 0.0276 µM.

In assay [1], `Oc1ccc(-c2[nH]c3ccccc3c2-c2nc3ccccc3[nH]2)cc1` returned a half-maximal inhibitory concentration (IC50) of 0.0235 µM.

`CN/N=C/c1c(-c2ccc(O)cc2)[nH]c2ccccc12`: the IC50 was 0.0177 µM in assay [1] and 0.0475 µM in assay [2].

`COc1ccc2nc(-c3nnc(COc4ccc(-c5cc6ccccc6[nH]5)cc4)o3)ccc2c1` came in with an IC50 in assay [1] of 0.0221 µM.

`Nc1ccc(-c2nnc(COc3ccc(-c4cc5ccccc5[nH]4)cc3)o2)cc1`: in assay [1], the half-inhibitory concentration (IC50) amounted to 0.048 µM.

In assay [1], `CC(=O)N/N=C/c1c(-c2ccc(O)cc2)[nH]c2ccccc12` returned an IC50 of 0.0323 µM.

Take `O=C(COc1ccc(-c2cc3ccccc3[nH]2)cc1)NNc1ccccc1`: in assay [1], half-maximal inhibition (IC50) required 0.028 µM.

The compound `Oc1ccccc1-c1nnc(COc2ccc(-c3cc4ccccc4[nH]3)cc2)o1` had an IC50 in assay [1] of 0.039 µM.

`Oc1ccc(-c2cc3ccccc3[nH]2)cc1` displayed an IC50 in assay [1] of 0.0718 µM.
